# Screening results: PubChem, several laboratories
# In the library only some 3.7% were active in any assay of this set; here they are far more common.
# m-calpain inh: inhibitors of pig calpain II; purified calpain II, fluorogenic peptide substrate, 30 min; inhibition, % at 16 µM; 220,000 compounds, 0.37% hits; AID 1236;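 active = inhibition above about 50%, limit read from the data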
# Mdm2 ligase inh: Mdm2 E3 ligase (human) inhibition; Q00987; cell-based MDM2 ubiquitination luciferase reporter, 2 h; 0 = plate control, 100 = twice control, blank-subtracted; signal enhancement, % at 5 µM; 210,000 compounds, 0.11% hits;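 active = signal enhancement of 30% or more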;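 also: luminescence tracks abundance of the self-degrading MDM2-luciferase fusion protein; higher signal means inhibition of MDM2 E3 ligase activity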
# Target sequence (Q00987 whole entry, looked up, the tested form may be a part): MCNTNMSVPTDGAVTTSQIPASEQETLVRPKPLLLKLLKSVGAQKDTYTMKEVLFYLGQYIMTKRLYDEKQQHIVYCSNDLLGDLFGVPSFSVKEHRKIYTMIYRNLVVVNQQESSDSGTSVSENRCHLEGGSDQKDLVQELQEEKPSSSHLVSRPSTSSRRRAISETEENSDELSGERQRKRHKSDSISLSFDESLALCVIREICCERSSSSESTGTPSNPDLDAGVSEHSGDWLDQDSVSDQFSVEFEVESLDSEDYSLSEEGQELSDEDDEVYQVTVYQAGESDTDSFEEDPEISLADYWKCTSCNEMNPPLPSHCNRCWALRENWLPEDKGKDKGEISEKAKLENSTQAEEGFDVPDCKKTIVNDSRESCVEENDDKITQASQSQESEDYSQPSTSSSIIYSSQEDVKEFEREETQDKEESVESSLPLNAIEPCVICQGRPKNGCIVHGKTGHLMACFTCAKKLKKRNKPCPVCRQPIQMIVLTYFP
#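 Material: Stable MDM2–luciferase fusion reporter cells | Amount: 2000 cells seeded into each well | Dosing: One concentration, 5 µM, with 0.2% DMSO | Incubation: 4 h cell settling then 2 h compound exposure, 37 °C | Measured by: Luciferase luminescence | Read-out basis: % enhancement relative to plate controls after blank subtraction | Benchmarks: Control and blank well means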
# ROMK primary: modulates human ROMK potassium channel activity. P48048. Tet-inducible ROMK, thallium flux fluorescence; actives lie on both sides. B-score at 10 µM. 130,000 compounds, 2% hits. AID 1918;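 active = signal ratio slope over the read window, or its plate-corrected B-score, at least 3 SD from the plate mean, either direction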;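 also: B-score of the F/F0 ratio slope over 7 to 12 s after thallium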
# PKD1 inh: blocks activity of human protein kinase D1. inhibition, % (test concentration not listed). PKD1 kinase fluorescence polarization assay. Q15139. 200,000 compounds, 0.056% hits; in the data active = inhibition above about 50%
# Arbovirus inh: antivirals against arbovirus infection | arbovirus infection cell-based antiviral screen | inhibition, % at 10 µM | 200,000 compounds, 0.37% hits | AID 1251; in the data active = inhibition above about 30%
# Cl transport mod: modulators of human KCC2 chloride dependent transport; KCC2 cells, thallium flux FluoZin-2 fluorescence; B-score of Tl+ flux slope (higher = more flux/activation; lower = inhibition) at 10 µM; 190,000 compounds, 2.2% hits;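 active = thallium flux slope and its plate-corrected score both differing from the plate sample mean at a set confidence after two filtering rounds, in either direction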;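 also: slope of fluorescence scaled to starting intensity during 10 to 20 s after thallium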
# ROMK retest: human ROMK channel modulation, retest confirmation. shares compounds with ROMK primary. 3,000 compounds, 54% hits. normalized thallium flux (F/F0 slope) at 10 µM. AID 1917. ROMK thallium flux, fluorescence ratio; hits give low values;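 active = Flux at 10 µM at least 3 SD below or above vehicle control mean in one or both replicates; inconclusive = no clear call, values can overlap the other calls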
# An asterisk follows results filed as active; i = inactive; ? = inconclusive; / = no result given.
SMILES,m-calpain inh,Mdm2 ligase inh,ROMK primary,PKD1 inh,Arbovirus inh,Cl transport mod,ROMK retest
O=C(CCn1cnc2ccccc21)N=Nc1c(O)[nH]c2ccccc12,-9,11,-0.047,/,/,-0.015,/
NC(=O)c1c(NC(=O)CSc2nnc(Cc3ccccc3)n2Cc2ccco2)sc2c1CCC2,-19,8,-3.7*,2,-4,/,0.053*
O=C(O)CCC(=O)NCc1c(Cl)cccc1Sc1ccc(Cl)cc1,3,-18,/,/,/,-0.4,/
Cc1ccc(/C=[N+](\[O-])c2ccc(N(C)C)cc2)c2nsnc12,-20,-12,/,-6,-12,/,0.047*
OCCN(CC(O)Cn1ccc2ccccc21)CC(O)Cn1ccc2ccccc21 (stereo unspecified),-59,-16,-4.8*,2,-17,/,0.056*
CC(C)c1nc2scc(-c3ccc(Cl)cc3)c2c(=O)n1N,21,-7,-0.8,/,/,-0.2,/
Cc1ccc(C(c2nnnn2C(C)(C)C)N2CCN(C3CCCC3)CC2)cc1 (stereo unspecified),-4,-9,-5*,-2,-2,-0.2,0.073
O=C(Nc1ccc(-c2nc3cc(NC(=O)c4cccs4)ccc3o2)cc1)c1cccs1,-31,-13,/,-1,-10,0.59,/
ClC1(Cl)CC1CSc1nc2ccccc2[nH]1 (stereo unspecified),0,22,-4.3*,6,11,-1.3,0.085
COc1ccc(N2CCN(C(=O)Cc3ccc(S(=O)(=O)N4CCOCC4)s3)CC2)cc1,-33,7,-1.1,-1,19,1.6,/
CN(C)CCNC(=O)c1ccc(Sc2ccc(Br)cc2)c([N+](=O)[O-])c1,-9,-6,-2.8*,7,-34,-0.043,0.063*
CC(C)C(=O)N1CCN(c2nc(-c3ccccc3)c3c(c2C#N)CCCC3)CC1,-6,3,0.12,0,-30,-0.1,/
COC(=O)c1ccc2c(=O)n(CCCCCC(=O)N3CCN(c4ccccc4)CC3)c(=O)[nH]c2c1,-26,-8,/,-24,14,-2.4,0.075
COC(=O)c1cc(OC)c(OC)cc1NC(=S)N1CCN(C)CC1,-18,0,/,10,4,/,/
COc1ccc2occ(C(=O)c3coc4ccc(O)c(CN(C)C)c34)c2c1,10,-19,/,-1,1,-3,0.061*
CC(C)(C)c1ccc(NC(=S)NCc2cccnc2)cc1,8,-11,-1.5*,/,/,1.7,0.073
OCCC1CN(Cc2ccccc2-c2ccco2)CCN1C1CCCC1 (stereo unspecified),2,-10,-4*,-1,-11,-2.9,0.051*
Cc1ccc(CC(=O)NCc2ccc(F)cc2)cc1,-19,-11,4.4*,2,-13,-0.036,0.094
Cc1noc(NS(=O)(=O)c2ccc(N/C=C\C(=O)c3ccc(F)cc3)cc2)c1C,-8,-8,3.9*,-4,0,-0.071,0.083
O/N=C1\CCCc2oc3c(c21)CCCC3,27,1,/,2,5,/,0.064*
Cc1cccc(OCCCCNCc2ccccc2)c1,25,-9,-1.3*,-7,5,-1.8,0.062*
CC(C)Cn1c(N)c(C(=O)COC(=O)c2cc(F)cc(F)c2)c(=O)n(C)c1=O,40,-1,-2,-2,5,-0.3,/
N#C/C(=C\c1cccc([N+](=O)[O-])c1)c1ccccn1,-19,-9,-3.6*,3,-5,0.054,0.046*
Cc1cc(C(=O)CN2C(=O)NC3(CCCc4ccccc43)C2=O)c(C)n1Cc1ccco1 (stereo unspecified),-53,-13,0.94,2,-3,1,/
O=C(Nc1ccccc1Cl)c1cc(S(=O)(=O)N2CCCCC2)ccc1N1CCOCC1,-27,-11,-1,0,-21,/,/
SMILES,m-calpain inh,Mdm2 ligase inh,ROMK primary,PKD1 inh,Arbovirus inh,Cl transport mod,ROMK retest
COCCn1c(SCC(=O)N2CCCc3ccccc32)nc2ccccc2c1=O,-42,-1,-2.7*,-2,2,/,0.063*
Cc1nn(C)c(Cl)c1CN1CCN(CC(C)C)C(CCO)C1 (stereo unspecified),39,-14,-0.27,0,2,-0.47,/
CC(=O)c1cc(-c2ccccc2)n(CC(=O)N2CCCCC2)c1C,7,-8,3*,9,3,0.019,0.075
CCC(=O)OCn1nnc2ccccc2c1=O,20,-6,0.86,-2,-2,-0.21,/
Cc1cc(C)n(-c2ccc(C(=O)OCC(=O)Nc3ccc(S(=O)(=O)N4CCCCC4)cc3)cc2)n1,-93,-15,2*,-1,9,-0.17,0.078
Cc1cc(C(=O)CSc2nnnn2-c2ccc(O)cc2)c(C)n1Cc1ccc2c(c1)OCO2,-102,-3,/,-7,-13,-0.99,?
CC(C)CC(=O)Nc1ccccc1N1CCCC1,18,-18,-6*,-2,2,0.16,0.073
CC1(C)CC(=O)C2=C(C1)Oc1nc3ccccc3cc1C2C(C#N)C#N (stereo unspecified),-70,6,-3.6*,5,4,/,0.058*
CCOC(=O)Cc1csc(NC(=O)c2ccc(Br)s2)n1,2,-2,/,-1,1,0.28,/
C=CCOc1ccc(Br)cc1/C=N/O,12,-4,-1.6,8,-1,-0.98,/
Clc1ccccc1-c1nnc2sc(-c3ccccn3)nn12,22,-9,/,2,-10,-1.1,0.079
Cc1snc(S(=O)(=O)/C(C#N)=N/Nc2ccc(C(F)(F)F)cc2)c1C#N,16,-3,3.8*,-5,3,0.0076,0.1*
COC(=O)CCSCC(=O)N1N=C(c2ccc(OC)cc2)CC1c1cccc(OC)c1OC (stereo unspecified),-22,25,-2.3,-3,7,/,/
N#Cc1nc(-c2cccc3ccccc23)oc1NCCN1CCCCC1,i,/,-3.4*,-5,-44,0.16,0.065*
CC(=O)Nc1ccc(NC(=O)C2CCN(C(=O)c3cccs3)CC2)cc1,1,4,0,-2,5,0.82,/
CC(C)C(=O)n1nc(-c2cccnc2)nc1NCc1ccc(F)cc1,5,-15,-1.6,0,-4,-0.94,/
OC(CNCCC(c1ccccc1)c1ccccc1)COc1ccccc1 (stereo unspecified),21,-3,-2.4,0,-31,0.91,/
CC1(C)CCc2cc(-c3ccnc(=S)[nH]3)ccc2O1,-1,-17,/,/,/,/,0.084
Nc1nc(=S)n(-c2ccccc2)[nH]1,-27,20,/,-2,3,0.49,/
CC12CN(C(=S)Nc3ccccc3)CC(C)(CN(C(=S)Nc3ccccc3)C1)C2=O,-28,7,0.0045,6,3,0.98,/
COc1ccc(-c2c(NC(=O)c3ccco3)n(C)c3ccccc3c2=O)cc1,17,-12,3.7*,-2,6,0.65,0.079
